Data taken from ChEMBL document CHEMBL5661979, “Pharmacological inhibition of BMK1 suppresses tumor growth through promyelocytic leukemia protein” (Cancer Cell, 2010).
Calls of active or inactive are those of the source. The rule behind the calls is not given here.

How the values were obtained:
[1] = target: MAP/microtubule affinity-regulating kinase 3 (Homo sapiens, UniProt P27448); experiment: Inhibition of MARK3 in human HeLa cells lysate at 50 uM pre incubated for 15 mins followed by ATP acyl phosphate probe addition and measured after 10 mins by LC-MS/MS analysis relative to control; format: subcellular; conditions: time 25.0 min
[2] = target: T1, STE20-related kinase adapter protein beta (Homo sapiens) (UniProt Q9C0K7); experiment: Inhibition of ALS2CR2 in human HeLa cells lysate at 50 uM pre incubated for 15 mins followed by ADP acyl phosphate probe addition and measured after 10 mins by LC-MS/MS analysis relative to control; format: subcellular; conditions: time 25.0 min
T1 sequence (whole entry): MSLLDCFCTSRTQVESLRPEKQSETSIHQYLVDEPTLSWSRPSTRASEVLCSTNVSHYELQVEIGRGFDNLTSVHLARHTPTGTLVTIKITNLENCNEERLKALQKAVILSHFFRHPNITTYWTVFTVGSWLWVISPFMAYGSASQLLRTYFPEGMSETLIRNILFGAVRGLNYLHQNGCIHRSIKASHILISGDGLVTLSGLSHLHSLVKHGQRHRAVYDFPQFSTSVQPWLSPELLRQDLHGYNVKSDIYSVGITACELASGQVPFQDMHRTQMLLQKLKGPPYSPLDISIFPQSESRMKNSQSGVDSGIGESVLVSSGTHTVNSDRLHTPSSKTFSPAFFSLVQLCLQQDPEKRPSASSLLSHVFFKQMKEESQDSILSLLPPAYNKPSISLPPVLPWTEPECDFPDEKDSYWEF
Outline: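 HeLa cell lysates (5 mg/mL total protein) were preincubated with inhibitor at 0, 0.8, 2, 10 or 50 μM for 15 min. ATP or ADP acylphosphate probe was then added (5 μM final) for 10 min, and reactions were stopped with urea. Up to four fragment ions per kinase probe-peptide were quantified by targeted MS. % inhibition was taken relative to untreated lysate. Run in duplicate.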

[3] = target: Ribosomal protein S6 kinase alpha-3 (Homo sapiens, UniProt P51812); experiment: Inhibition of RSK2 domain 1 active form in human HeLa cells lysate at 10 uM pre incubated for 15 mins followed by ATP acyl phosphate probe addition and measured after 10 mins by LC-MS/MS analysis relative to control; format: subcellular; conditions: time 25.0 min
[4] = target: Mitogen-activated protein kinase 7 (Mus musculus) (UniProt Q9WVS8); experiment: Inhibition of BMK1 in mouse MEF cells transfected with PML2D S403D/T409D mutant assessed as increase in p21 protein expression at 5 uM incubated for 16 hrs by Western blot analysis; format: cell-based
Outline: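 Pml−/− MEFs infected with Ad-EV, Ad-PML or Ad-PML2D. Three days later treated ±5 μM inhibitor for 16 h. p21 western blot quantified by densitometry and normalized to GAPDH, relative to untreated Ad-EV-infected Pml−/− cells set as 1. n = 3, ±SEM.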

[5] = target: T2, Phosphatidylinositol 5-phosphate 4-kinase type-2 gamma (Homo sapiens) (UniProt Q8TBX8); experiment: Inhibition of PIP5K2C LIP1 site in human HeLa cells lysate at 2 uM pre incubated for 15 mins followed by ATP acyl phosphate probe addition and measured after 10 mins by LC-MS/MS analysis relative to control; format: subcellular; conditions: time 25.0 min
T2 sequence (whole entry): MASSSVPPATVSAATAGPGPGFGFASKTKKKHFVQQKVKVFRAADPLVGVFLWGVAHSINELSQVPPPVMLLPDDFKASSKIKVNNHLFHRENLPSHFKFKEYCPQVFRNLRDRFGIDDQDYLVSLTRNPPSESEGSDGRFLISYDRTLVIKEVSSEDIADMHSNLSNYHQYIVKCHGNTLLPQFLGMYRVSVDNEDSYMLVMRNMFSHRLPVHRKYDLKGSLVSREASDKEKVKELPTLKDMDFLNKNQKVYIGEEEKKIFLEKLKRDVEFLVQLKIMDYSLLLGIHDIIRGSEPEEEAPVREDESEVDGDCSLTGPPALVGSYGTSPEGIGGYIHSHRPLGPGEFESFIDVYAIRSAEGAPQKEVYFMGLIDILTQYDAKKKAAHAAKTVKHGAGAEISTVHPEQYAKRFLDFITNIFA

[6] = Inhibition of PCTAIRE2/ICK in human HeLa cells lysate at 10 uM pre incubated for 15 mins followed by ADP acyl phosphate probe addition and measured after 10 mins by LC-MS/MS analysis relative to control; conditions: 25 min, condition cancer
[7] = target: Serine/threonine-protein kinase Chk2 (Homo sapiens, UniProt O96017); experiment: Inhibition of CHK2 in human HeLa cells lysate at 2 uM pre incubated for 15 mins followed by ADP acyl phosphate probe addition and measured after 10 mins by LC-MS/MS analysis relative to control; format: subcellular; conditions: time 25.0 min
[8] = target: Serine/threonine-protein kinase Sgk1 (Homo sapiens, UniProt O00141); experiment: Inhibition of SGK1 in human HeLa cells lysate pre incubated for 15 mins followed by ADP acyl phosphate probe addition and measured after 10 mins by LC-MS/MS analysis; format: subcellular
[9] = target: Epidermal growth factor receptor (Homo sapiens, UniProt P00533); experiment: Inhibition of EGFR in human HeLa cells lysate pre incubated for 15 mins followed by ATP acyl phosphate probe addition and measured after 10 mins by LC-MS/MS analysis; format: subcellular
[10] = target: Serine/threonine-protein kinase 38 (Homo sapiens, UniProt Q15208); experiment: Inhibition of NDR1 in human HeLa cells lysate at 2 uM pre incubated for 15 mins followed by ATP acyl phosphate probe addition and measured after 10 mins by LC-MS/MS analysis relative to control; format: subcellular; conditions: time 25.0 min
[11] = target: Cyclin-dependent kinase 9 (Homo sapiens, UniProt P50750); experiment: Inhibition of CDK9 in human HeLa cells lysate at 10 uM pre incubated for 15 mins followed by ATP acyl phosphate probe addition and measured after 10 mins by LC-MS/MS analysis relative to control; format: subcellular; conditions: time 25.0 min
Outline: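 KiNativ profiling in HeLa lysate (5 mg/mL total protein). Lysate incubated 15 min with inhibitor at 50, 10, 2, 0.8 or 0 μM. ATP or ADP acylphosphate probe then added (5 μM final) and reacted 10 min. Reaction stopped with urea and analysed by targeted MS, using up to four fragment ions per kinase peptide-probe conjugate. % inhibition taken against untreated lysate. Run in duplicate.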

[12] = target: Dual specificity mitogen-activated protein kinase kinase 3 (Homo sapiens, UniProt P46734); experiment: Inhibition of MAP2K3 in human HeLa cells lysate pre incubated for 15 mins followed by ATP acyl phosphate probe addition and measured after 10 mins by LC-MS/MS analysis; format: subcellular
Sequence of Dual specificity mitogen-activated protein kinase kinase 3 (P46734 whole entry): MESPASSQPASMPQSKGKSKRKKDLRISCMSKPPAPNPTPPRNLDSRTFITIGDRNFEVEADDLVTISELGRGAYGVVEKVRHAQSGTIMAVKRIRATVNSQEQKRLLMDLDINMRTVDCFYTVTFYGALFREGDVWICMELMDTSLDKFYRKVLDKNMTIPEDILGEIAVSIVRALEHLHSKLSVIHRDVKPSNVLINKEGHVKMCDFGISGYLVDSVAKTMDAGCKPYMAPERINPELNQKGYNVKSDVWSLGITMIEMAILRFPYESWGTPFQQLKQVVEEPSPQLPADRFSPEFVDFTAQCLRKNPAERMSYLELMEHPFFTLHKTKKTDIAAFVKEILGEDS

Sequence of Serine/threonine-protein kinase Sgk1 (O00141 whole entry): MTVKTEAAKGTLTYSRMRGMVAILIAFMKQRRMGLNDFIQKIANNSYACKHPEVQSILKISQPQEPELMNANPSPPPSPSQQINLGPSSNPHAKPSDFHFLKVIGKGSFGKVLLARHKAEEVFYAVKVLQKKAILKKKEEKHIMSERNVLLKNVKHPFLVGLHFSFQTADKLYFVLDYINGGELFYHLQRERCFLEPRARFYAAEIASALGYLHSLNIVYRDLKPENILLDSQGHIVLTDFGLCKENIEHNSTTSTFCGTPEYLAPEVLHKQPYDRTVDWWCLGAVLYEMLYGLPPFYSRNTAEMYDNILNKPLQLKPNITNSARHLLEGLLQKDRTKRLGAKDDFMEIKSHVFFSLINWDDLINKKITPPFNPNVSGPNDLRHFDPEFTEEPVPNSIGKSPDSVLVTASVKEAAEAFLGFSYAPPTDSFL
Sequence of Serine/threonine-protein kinase Chk2 (O96017 whole entry): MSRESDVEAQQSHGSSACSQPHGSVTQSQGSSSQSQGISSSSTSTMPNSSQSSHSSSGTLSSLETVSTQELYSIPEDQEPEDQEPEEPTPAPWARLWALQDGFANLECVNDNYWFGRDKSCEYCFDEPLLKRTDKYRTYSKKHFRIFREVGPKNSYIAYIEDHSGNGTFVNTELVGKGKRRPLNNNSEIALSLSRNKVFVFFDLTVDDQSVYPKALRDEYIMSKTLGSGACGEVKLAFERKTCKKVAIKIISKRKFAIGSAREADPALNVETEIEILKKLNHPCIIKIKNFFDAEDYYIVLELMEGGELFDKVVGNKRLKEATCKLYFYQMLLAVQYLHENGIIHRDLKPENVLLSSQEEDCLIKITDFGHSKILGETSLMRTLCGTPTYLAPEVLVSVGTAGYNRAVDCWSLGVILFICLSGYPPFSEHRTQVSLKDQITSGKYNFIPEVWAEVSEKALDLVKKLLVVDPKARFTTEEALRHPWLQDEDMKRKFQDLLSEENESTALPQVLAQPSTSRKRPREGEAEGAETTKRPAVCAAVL
Sequence of Epidermal growth factor receptor (P00533 whole entry): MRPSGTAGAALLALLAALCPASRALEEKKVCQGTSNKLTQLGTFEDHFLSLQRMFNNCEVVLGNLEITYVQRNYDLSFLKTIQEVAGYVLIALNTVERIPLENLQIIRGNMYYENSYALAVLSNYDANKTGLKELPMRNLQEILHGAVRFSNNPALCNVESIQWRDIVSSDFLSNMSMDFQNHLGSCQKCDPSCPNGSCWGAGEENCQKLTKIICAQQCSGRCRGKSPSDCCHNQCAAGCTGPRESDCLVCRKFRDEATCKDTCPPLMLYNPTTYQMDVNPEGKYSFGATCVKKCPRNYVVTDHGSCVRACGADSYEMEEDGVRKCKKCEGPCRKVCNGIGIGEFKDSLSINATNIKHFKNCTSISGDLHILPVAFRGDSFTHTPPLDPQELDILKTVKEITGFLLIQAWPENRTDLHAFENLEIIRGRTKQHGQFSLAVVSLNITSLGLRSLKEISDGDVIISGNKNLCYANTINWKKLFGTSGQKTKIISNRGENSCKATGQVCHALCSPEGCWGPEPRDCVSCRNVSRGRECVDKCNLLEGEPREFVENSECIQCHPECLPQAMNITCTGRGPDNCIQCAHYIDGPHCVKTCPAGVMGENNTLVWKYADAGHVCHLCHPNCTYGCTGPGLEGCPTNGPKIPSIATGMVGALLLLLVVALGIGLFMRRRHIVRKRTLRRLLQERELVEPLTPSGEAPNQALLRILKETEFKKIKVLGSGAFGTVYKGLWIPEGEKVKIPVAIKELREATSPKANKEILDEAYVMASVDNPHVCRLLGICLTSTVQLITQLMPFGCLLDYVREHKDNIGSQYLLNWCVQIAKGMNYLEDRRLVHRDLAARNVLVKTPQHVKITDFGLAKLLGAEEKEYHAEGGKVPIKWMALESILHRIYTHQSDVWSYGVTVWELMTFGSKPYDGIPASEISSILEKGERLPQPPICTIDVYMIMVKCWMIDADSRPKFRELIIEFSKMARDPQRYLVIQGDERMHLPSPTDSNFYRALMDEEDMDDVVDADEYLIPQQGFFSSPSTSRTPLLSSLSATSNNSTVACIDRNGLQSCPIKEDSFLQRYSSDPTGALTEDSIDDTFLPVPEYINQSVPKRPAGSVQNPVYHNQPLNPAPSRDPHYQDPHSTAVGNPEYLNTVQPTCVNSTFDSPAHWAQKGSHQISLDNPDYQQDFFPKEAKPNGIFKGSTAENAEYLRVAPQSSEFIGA
Sequence of Ribosomal protein S6 kinase alpha-3 (P51812 whole entry, the tested form may be a part): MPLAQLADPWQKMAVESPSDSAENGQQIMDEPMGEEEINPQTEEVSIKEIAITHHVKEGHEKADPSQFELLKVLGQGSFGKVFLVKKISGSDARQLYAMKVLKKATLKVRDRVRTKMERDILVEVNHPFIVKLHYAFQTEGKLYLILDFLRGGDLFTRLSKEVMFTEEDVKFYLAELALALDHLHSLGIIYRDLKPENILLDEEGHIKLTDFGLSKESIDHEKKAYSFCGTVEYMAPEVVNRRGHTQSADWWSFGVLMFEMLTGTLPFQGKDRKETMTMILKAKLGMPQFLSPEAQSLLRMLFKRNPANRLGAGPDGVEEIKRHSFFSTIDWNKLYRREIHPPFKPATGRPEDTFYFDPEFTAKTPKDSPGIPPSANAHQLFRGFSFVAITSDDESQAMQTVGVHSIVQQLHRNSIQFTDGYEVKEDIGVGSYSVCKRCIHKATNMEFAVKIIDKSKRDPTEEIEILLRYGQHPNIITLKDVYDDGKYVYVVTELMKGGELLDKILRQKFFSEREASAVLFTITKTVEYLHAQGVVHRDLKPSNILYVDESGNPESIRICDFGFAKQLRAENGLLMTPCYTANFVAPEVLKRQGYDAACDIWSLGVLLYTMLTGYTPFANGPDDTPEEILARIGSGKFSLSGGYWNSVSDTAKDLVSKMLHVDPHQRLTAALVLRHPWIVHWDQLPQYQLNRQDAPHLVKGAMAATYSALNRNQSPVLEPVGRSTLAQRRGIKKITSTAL
Sequence of Serine/threonine-protein kinase 38 (Q15208 2-465 limits assumed): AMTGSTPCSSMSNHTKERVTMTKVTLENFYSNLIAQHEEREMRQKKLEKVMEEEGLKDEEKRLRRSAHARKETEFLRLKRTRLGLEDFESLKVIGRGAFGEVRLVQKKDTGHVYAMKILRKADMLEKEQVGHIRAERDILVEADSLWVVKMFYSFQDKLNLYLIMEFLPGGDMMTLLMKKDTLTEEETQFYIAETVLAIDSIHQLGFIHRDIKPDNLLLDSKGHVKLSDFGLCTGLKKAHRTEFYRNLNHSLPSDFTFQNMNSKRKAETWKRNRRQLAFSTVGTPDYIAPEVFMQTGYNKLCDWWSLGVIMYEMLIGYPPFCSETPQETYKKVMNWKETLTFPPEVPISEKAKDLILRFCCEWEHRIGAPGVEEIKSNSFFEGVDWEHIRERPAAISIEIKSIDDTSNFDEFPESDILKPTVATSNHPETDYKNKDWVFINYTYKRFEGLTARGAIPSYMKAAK
Sequence of Mitogen-activated protein kinase 7 (Mus musculus) (Q9WVS8 whole entry): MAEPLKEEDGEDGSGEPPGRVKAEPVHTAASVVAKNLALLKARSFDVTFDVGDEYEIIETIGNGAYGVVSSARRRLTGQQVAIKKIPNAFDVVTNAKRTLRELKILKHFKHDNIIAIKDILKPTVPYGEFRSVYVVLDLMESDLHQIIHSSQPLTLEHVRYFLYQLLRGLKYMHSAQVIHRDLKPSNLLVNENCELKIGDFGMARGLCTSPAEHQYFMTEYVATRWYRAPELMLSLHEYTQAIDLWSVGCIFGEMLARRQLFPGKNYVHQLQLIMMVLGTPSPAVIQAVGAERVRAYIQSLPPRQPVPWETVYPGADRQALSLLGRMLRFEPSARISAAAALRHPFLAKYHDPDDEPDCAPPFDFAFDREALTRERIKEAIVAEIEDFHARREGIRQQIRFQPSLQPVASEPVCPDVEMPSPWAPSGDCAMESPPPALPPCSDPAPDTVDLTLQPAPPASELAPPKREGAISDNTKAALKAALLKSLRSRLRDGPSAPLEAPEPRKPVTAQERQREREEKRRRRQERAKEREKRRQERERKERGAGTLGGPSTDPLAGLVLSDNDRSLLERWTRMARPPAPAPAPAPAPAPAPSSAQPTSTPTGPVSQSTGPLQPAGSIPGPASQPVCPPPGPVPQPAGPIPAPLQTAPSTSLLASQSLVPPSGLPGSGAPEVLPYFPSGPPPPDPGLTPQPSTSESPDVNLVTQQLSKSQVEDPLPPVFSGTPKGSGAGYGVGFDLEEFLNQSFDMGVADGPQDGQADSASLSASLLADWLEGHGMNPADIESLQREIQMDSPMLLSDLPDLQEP
Sequence of Cyclin-dependent kinase 9 (P50750 whole entry, the tested form may be a part): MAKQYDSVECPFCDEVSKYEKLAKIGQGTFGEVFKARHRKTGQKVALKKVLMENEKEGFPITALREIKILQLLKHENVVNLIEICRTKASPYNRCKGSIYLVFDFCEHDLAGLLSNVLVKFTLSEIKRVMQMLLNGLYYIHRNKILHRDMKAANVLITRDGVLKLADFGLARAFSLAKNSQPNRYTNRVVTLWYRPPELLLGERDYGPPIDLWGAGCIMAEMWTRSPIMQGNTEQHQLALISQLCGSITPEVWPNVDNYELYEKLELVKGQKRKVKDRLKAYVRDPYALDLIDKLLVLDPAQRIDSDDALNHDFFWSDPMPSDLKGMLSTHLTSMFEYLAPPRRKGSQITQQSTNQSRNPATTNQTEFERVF

CCOc1cc(N2CCC(O)CC2)ccc1Nc1ncc2c(n1)N(C)c1ccccc1C(=O)N2C
inhibition [1]: 6.2% | inhibition [2]: 12.7% | inhibition [3]: -6.5% | inhibition [4]: inactive | inhibition [5]: -3.7% | inhibition at 10 µM [6]: -0.9% | inhibition [7]: 7.6% | IC50 [8]: > 50 µM | IC50 [9]: > 50 µM | inhibition [10]: -4.3% | inhibition [11]: -4.1% | IC50 [12]: > 50 µM
